This is an account of results in ChEMBL document CHEMBL1157474, “[11C]cyclopropyl-FLB 457: a PET radioligand for low densities of dopamine D2 receptors” (Bioorg Med Chem, 2008).

Each structure is given as a SMILES string.

Data set [1] can be described thus: Lipophilicity, log D at pH 7.4 by shake flask method. The class given is physicochemical. The note with it: buffer. The gist of the method:
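Shake-flask logD at pH 7.4: tracer in 1-octanol/phosphate buffer (pH 7.4), shaken 3 min; buffer replaced and repeated. Four octanol portions re-extracted with buffer (vortex 2 min, centrifuge 4 min at 2000 x g); both layers counted; D = octanol cpm/mL over buffer cpm/mL.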

For a further data set, the target named is D(2) dopamine receptor (Homo sapiens, UniProt P14416). Briefly: Binding affinity to dopamine D2 receptor.
The test system of another data set is Brain. Briefly: Drug uptake in iv dosed cynomolgus monkey brain after 7.5 mins by PET. Type of data set: ADME, organism-based, Macaca fascicularis. Particulars: in vivo, 0.125 h. The gist of the method:
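Ketamine/xylazine-anaesthetized cynomolgus monkeys given 56.2 ± 0.2 MBq [11C] tracer i.v. bolus over 5 sec into sural vein; 3D PET to 93 min. Whole-brain %ID = whole-brain ROI radioactivity concentration × ROI volume (~65 mL) / injected radioactivity × 100, plotted versus time; brain activity assumed unchanged radioligand.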

Data set [2] is described as follows: Ratio of drug uptake in cerebellum to putamen in iv dosed cynomolgus monkey after 84 mins by PET. The class given is ADME, organism-based, Macaca fascicularis. The note with it: in vivo, 1.4 h. In a few lines: (§1)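 Baseline PET in ketamine/xylazine-anaesthetized cynomolgus monkeys after i.v. bolus of 56.2 ± 0.2 MBq tracer, scanned to 93 min. Regional radioactivity expressed as %SUV; region-to-cerebellum ratios taken at 84 min, cerebellum serving as reference region for free plus non-specific binding.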

Data set [3] is described as follows: Ratio of drug uptake in cerebellum to caudate nucleus in iv dosed cynomolgus monkey after 84 mins by PET. Particulars: in vivo, 1.4 h. Type of data set: ADME, organism-based, Macaca fascicularis. In a few lines:
as §1

The nature of data set [4]: Ratio of drug uptake in cerebellum to pallidum in iv dosed cynomolgus monkey after 84 mins by PET. The note with it: in vivo, 1.4 h. The class given is ADME, organism-based, Macaca fascicularis. The gist of the method:
as §1

A short description of data set [5]: Ratio of drug uptake in cerebellum to thalamus in iv dosed cynomolgus monkey by PET. Type of data set: ADME, organism-based, Macaca fascicularis. The note with it: in vivo.
The nature of data set [6]: Ratio of drug uptake in cerebellum to frontal cortex in iv dosed cynomolgus monkey by PET. The class given is ADME, organism-based, Macaca fascicularis. The note with it: in vivo.
Data set [7] in a line: Ratio of drug uptake in cerebellum to parietal cortex in iv dosed cynomolgus monkey by PET. The class given is ADME, organism-based, Macaca fascicularis. The note with it: in vivo.
Data set [8] can be described thus: Ratio of drug uptake in cerebellum to temporal cortex in iv dosed cynomolgus monkey by PET. The note with it: in vivo. The class given is ADME, organism-based, Macaca fascicularis.
Data set [9] in a line: Metabolic stability in cynomolgus monkey plasma after 45 mins. The class given is ADME, cell-free, Macaca fascicularis. Particulars: read-out: Stability. The gist of the method:
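Monkey femoral vein blood drawn at 4, 15, 30, 45 min post-injection; plasma deproteinized with acetonitrile, centrifuged at 2000 x g, supernatant run on reverse-phase C18 radio-HPLC with acetonitrile/0.01 M phosphoric acid gradient, 6 mL/min; parent fraction versus polar metabolites; recovery checked by NaI well counting.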

Data set [10] can be described thus: Protein binding in cynomolgus monkey plasma at 10 MBq. The class given is ADME, cell-free, Macaca fascicularis. The note with it: read-out: PPB (converted). The gist of the method:
(§2)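 Monkey plasma (baseline or after raclopride pretreatment) mixed with tracer (~10 MBq) for 10 min at room temperature, then ultrafiltered (YM-30 membrane) by centrifugation; filtrate counted versus incubate. Duplicates; corrected for membrane binding using 0.9% NaCl controls.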

The nature of data set [11]: Protein binding in cynomolgus monkey plasma at 10 MBq in presence of raclopride. The class given is ADME, cell-free, Macaca fascicularis. Particulars: read-out: PPB (converted). The gist of the method:
as §2

A short description of data set [12]: Ratio of drug uptake in occipital cortex to cerebellum in iv dosed cynomolgus monkey by PET. The note with it: in vivo.
For data set [13], the system named is Macaca fascicularis. The data set is described as follows: Binding affinity to dopamine D2 receptor in iv dosed cynomolgus monkey brain cerebellum pretreated with raclopride by PET. The note with it: tested as the 11C-labelled form. Type of data set: organism-based.
Data set [14] concerns Macaca fascicularis. Briefly: Binding affinity to dopamine D3 receptor in iv dosed cynomolgus monkey brain cerebellum pretreated with raclopride by PET. The class given is organism-based. Particulars: tested as the 11C-labelled form.

Chain of D(2) dopamine receptor (P14416 whole entry): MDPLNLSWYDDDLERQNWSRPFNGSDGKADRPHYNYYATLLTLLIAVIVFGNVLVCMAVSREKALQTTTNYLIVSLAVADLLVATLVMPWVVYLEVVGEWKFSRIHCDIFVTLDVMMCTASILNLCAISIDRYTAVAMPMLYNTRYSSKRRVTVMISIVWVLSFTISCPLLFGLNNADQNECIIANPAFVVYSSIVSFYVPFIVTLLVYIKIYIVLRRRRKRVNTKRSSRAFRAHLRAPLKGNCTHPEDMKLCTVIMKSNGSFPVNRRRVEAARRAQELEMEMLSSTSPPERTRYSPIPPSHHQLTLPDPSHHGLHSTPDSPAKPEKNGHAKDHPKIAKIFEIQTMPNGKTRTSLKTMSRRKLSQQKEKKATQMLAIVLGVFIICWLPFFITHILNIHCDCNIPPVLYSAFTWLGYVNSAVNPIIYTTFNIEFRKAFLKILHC

A word on the logD: it is lipophilicity at a set pH, counting ionised and neutral species. Consider `CCN1CCC[C@H]1CNC(=O)c1cc(Br)cc(OC)c1O[11CH3]`, for which the pH-dependent lipophilicity (logD) in data set [1] amounted to 1.33.
A word on the Ki: it is the dissociation constant of the complex between target and ligand, obtained from inhibition or displacement. At D(2) dopamine receptor, `CCN1CCC[C@H]1CNC(=O)c1cc(Br)cc(OC)c1OC` yielded an inhibition constant Ki of 3 pM.
Regarding `COc1cc(Br)cc(C(=O)NC[C@@H]2CCCN2CC2CC2)c1O[11CH3]`, the Drug uptake in the data set with Brain was determined as 4.4 %ID. In addition, the Ratio in data set [2] is reported as 7.61; in data set [3], 6.6; in data set [4], 5.4; in [5], 3.7; in data set [6], 3.24; in [7], 2.98. The values for the Ratio in data set [8] and in [12] were 2.59 and 2.08, respectively. For the same compound, the remaining at 0.75 h in [9] was determined as 60%. This compound had a logD in data set [1] of 1.82. For the same compound, the fraction unbound at 10 MBq was 0.68 in data set [10] and 0.64 in data set [11].
Take `COc1cc(Br)cc(C(=O)NC[C@@H]2CCCN2CC2CC2)c1OC`: the Activity with Macaca fascicularis [13] and with Macaca fascicularis [14] was 50% throughout.
